# High-throughput results (PubChem BioAssay)
# ABCG2 inh – human ABCG2 inhibition, ABCB1 as counter-screen | AID 1325 | inhibition, % at 6.6 µM | 190,000 compounds, 0.1% hits | Q9UNQ0 | IgMXP3 cells, JC-1 efflux, flow cytometry;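 active = inhibition above 80%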;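 also: 0% = DMSO and 100% = nicardipine control wells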
#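 Test system: IgMXP3 cells (ABCG2) mixed with DDAO far-red-labelled CCRF-Adr cells (ABCB1). Reagent: JC-1 transporter substrate. Compound dosing: single test compound dose, 6.6 µM final. Times: 10 min compound exposure, 25 °C. Detection: flow cytometry of retained JC-1 fluorescence. Read-out basis: efflux inhibition in percent versus controls. Controls: nicardipine and DMSO wells.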
# WT yeast gro inh – growth inhibition of WT yeast, mitochondrial fusion screen. 190,000 compounds, 2.1% hits. mitochondrial fusion phenotypic screen, WT strain. inhibition, % at 10 µM; in the data active = inhibition above about 58%; tested in S. cerevisiae
# ABCB1 block – human ABCB1 inhibition, ABCG2 as counter-screen | 190,000 compounds, 0.067% hits | AID 1326 | CCRF-Adr cells, JC-1 efflux, flow cytometry | P08183 | inhibition, % at 6.6 µM; in the data active = inhibition above about 40%;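 also: 0% = vehicle and 100% = reference inhibitor; higher value means more JC-1 retained so stronger ABCB1 efflux block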
# Target sequence (P08183 whole entry, looked up): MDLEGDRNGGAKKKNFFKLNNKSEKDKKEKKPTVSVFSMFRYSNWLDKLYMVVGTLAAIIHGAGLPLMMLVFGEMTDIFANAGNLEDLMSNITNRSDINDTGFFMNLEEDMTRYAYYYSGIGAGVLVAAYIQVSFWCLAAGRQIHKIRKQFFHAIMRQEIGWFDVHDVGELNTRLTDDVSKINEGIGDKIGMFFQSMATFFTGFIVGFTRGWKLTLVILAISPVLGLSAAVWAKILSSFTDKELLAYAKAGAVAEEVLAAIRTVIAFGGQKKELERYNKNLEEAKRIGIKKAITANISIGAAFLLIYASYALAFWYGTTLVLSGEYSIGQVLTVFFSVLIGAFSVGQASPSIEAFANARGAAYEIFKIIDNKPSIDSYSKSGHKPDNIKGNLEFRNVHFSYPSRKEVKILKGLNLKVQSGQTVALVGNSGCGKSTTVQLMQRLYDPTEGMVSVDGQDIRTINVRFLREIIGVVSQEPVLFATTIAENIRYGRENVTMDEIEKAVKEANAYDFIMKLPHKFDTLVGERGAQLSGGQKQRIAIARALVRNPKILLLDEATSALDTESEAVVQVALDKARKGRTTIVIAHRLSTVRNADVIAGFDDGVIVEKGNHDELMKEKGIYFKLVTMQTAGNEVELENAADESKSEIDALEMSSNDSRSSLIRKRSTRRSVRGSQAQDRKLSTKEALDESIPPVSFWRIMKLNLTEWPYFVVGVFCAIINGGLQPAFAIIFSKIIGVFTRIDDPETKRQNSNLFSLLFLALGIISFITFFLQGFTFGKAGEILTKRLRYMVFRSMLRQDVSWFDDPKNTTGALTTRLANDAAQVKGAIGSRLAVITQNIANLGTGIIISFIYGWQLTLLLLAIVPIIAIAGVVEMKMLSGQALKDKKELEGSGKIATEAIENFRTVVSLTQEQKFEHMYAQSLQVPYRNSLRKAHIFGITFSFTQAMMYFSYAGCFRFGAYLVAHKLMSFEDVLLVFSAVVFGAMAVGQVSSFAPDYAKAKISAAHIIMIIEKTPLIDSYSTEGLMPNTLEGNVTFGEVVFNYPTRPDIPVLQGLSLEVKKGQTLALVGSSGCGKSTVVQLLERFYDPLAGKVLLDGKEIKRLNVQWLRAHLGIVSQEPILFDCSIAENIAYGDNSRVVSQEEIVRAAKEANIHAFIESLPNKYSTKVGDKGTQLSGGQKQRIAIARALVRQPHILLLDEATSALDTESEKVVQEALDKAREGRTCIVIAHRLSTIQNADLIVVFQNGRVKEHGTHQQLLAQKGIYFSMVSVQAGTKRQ
# RAM inhibit – yeast RAM network inhibition; S. cerevisiae dse1pr::URA3 reporter, 5-FOA growth OD615, 2 d; analog-sensitive cbk1-as2 kinase mutant strain; inhibition, % at 50 µM; 190,000 compounds, 1.8% hits;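 active = inhibition above a set limit, 3 SD over mean compound inhibition, cut at about 8.4% in these data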;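 also: 0% = DMSO-only wells with no growth and 100% = 10 µM 1-NA-PP1 full growth; inhibition rescues growth on 5-FOA so higher OD means more RAM inhibition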
# L major viab – Leishmania major promastigote growth inhibition; 200,000 compounds, 9% hits; Leishmania major promastigotes, resazurin fluorescence viability; AID 1063; inhibition, % at 10 µM; in the data active = inhibition above about 50%;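 also: promastigotes grown with compound for 44 hours at 28 °C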
# Lmaj promast 1uM – blocks Leishmania major promastigote growth at 1 uM, repeat screen; shares compounds with L major viab; L. major promastigote growth, resazurin fluorescence, 48 h; inhibition, % at 1 µM; 1,100 compounds, 13% hits; AID 1258;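 active = inhibition above about 50% in both repeat tests, limit read from the data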
# * marks the source's active call; other numbers are inactive results; . = no result shown. The list is not random: actives were taken first. Their share in the collection is about 12%.
SMILES,ABCG2 inh,WT yeast gro inh,ABCB1 block,RAM inhibit,L major viab,Lmaj promast 1uM
Cc1[nH]c2ccccc2c1-c1csc(NC(=O)CSCCO)n1,5,5,0,3,0,.
O=S(=O)(c1ccccc1)c1ncc(C(F)(F)F)cc1Cl,6,-33,0,9.8*,72*,39
Cn1nnnc1SCc1nnc(-c2ccccc2Br)o1,3,3,1,2,-5,.
Cc1ccc(S(=O)(=O)ON2C(=O)c3ccccc3C2=O)c(C)c1,-4,6,-1,-2,-8,.
CN(C)S(=O)(=O)c1cccc(-n2sc3ccccc3c2=O)c1,-2,67*,0,4,55*,-4
COc1ccc(-n2cc(-c3ccc(OC(F)F)cc3)[n+]3c2CCCCC3)cc1,-1,23,0,2,99*,-12
O=c1c(C=NCCN2CCNCC2)c(-c2ccccc2)[nH]n1-c1ccc([N+](=O)[O-])cc1,4,0,0,3,101*,28
N#C/C(=C\Nc1ccccc1O)c1nc2ccccc2o1,7,63*,1,6,79*,-78
O=C(C1CCN(S(=O)(=O)N2CCCCC2)CC1)N1CCCCC1,6,-2,0,1,-3,.
OCC1(Cc2ccccc2)CCN(Cc2ccccn2)CC1,1,-3,0,3,-4,.
COc1ccccc1NS(=O)(=O)/C=C/c1ccccc1,1,-5,0,1,25,.
CCN=C1S/C(=C\c2ccc(N3CCOCC3)cc2C)C(=O)N1CC,13,-23,.,10*,69*,-17
O=C(NCc1ccc(N2CCCC2=O)cc1)c1cn(CCc2ccccc2)nn1,2,8,0,2,56*,19
ClC(Br)=C(n1cnc2ccccc21)n1cnc2ccccc21,1,14,0,0,100*,-20
COC(=O)[C@@H]1CC[C@H](C)[C@@H](c2ccc(C)cc2)N1C(=O)c1ccc(/C=N/OCC[C@@H]2C=C[C@H](OC(C)=O)[C@@H](COC(C)=O)O2)cc1,-3,3,12,8,96*,-17
Cc1ccccc1C(=O)Oc1ccc(Sc2ccc(O)cc2)cc1,1,87*,0,11*,54*,1
c1ccc2c(CSCCc3ccncc3)cccc2c1,2,7,1,2,99*,8
CC(=O)O[C@]1(C(C)=O)CC[C@H]2[C@@H]3C[C@H](C)C4=CC(=O)CC[C@]4(C)[C@H]3CC[C@@]21C,5,5,3,-1,76*,-2
CCSc1nc2c(c(=O)n(C)c(=O)n2C)n1Cc1ccc(Cl)cc1,.,.,.,.,4,.
CN1CCC(N(C)C(=O)CCc2nc3ccccc3n2-c2ccccc2)CC1,1,-20,0,3,-5,.
COc1ccc(OC)c(S(=O)(=O)Nc2ccc(Oc3ccccc3)cc2)c1,2,63*,1,5,67*,-11
CC(=O)CS(=O)(=O)c1ccc(Oc2ccc(S(=O)(=O)CC(C)=O)cc2)cc1,0,-9,-1,5,-4,.
Cc1nn(C(C)(C)C)c(OC(=O)C2CCCC2)c1S(=O)(=O)c1ccccc1,1,-7,1,6,62*,0
Nc1nn(S(=O)(=O)c2ccccc2)cc1-c1ccc([N+](=O)[O-])cc1,-3,-13,0,2,99*,6
COc1ccc(-c2cc(=O)oc3c(C)c(OC(=O)c4cccs4)ccc23)cc1,5,-27,0,2,-3,.
SMILES,ABCG2 inh,WT yeast gro inh,ABCB1 block,RAM inhibit,L major viab,Lmaj promast 1uM
CCC/C(=N\NC(=O)c1ccccc1C)c1ccccc1,5,-8,-1,1,43,.
O=Cc1cn(-c2ccccc2)nc1-c1ccc2c(c1)OCCO2,2,9,0,2,96*,6
C=CCNCCOc1ccccc1-c1ccccc1,.,17,.,1,18,.
CN(Cc1cnccn1)Cc1ccccc1OCC(O)CN1CCc2ccccc2C1 (stereo not drawn),5,12,2,1,3,.
CCCC1COC(Cn2cncn2)(c2ccc(C)cc2)O1 (stereo not drawn),1,-46,0,-1,55*,-1
CCOC(=O)c1ccc(N2C(=O)CC(C(=O)OC)=C2C)cc1,2,-19,13,2,86*,-7
CCOc1ccc(N2CC(C(=O)NC3=NCCS3)CC2=O)cc1 (stereo not drawn),4,15,0,2,-8,.
O=C(CCl)Nc1cccc(-c2cnc3ccccc3n2)c1,12,8,1,-1,100*,77*
CCn1c(C(=O)NCc2cccnc2)cc2sc(Cl)cc21,9,27,1,-1,81*,2
Cc1c(Br)c([N+](=O)[O-])nn1CCCC(=O)Nc1sc2c(c1C#N)CCC2,57,25,1,4,82*,-3
COc1ccc(C2(C(=O)Nc3ccc(C)c(C)c3)CCOCC2)cc1,2,-25,1,2,3,.
CCN1CCN(S(=O)(=O)c2cc(OCC(=O)NC3CCCCC3)c(C)cc2Cl)CC1,3,5,1,2,15,.
Cc1sc2nc(CN(Cc3cccs3)C(=O)NC3CCCCC3)[nH]c(=O)c2c1C,15,66*,3,3,53*,2
CCN1CCN(c2cc(SC(C)C)nc(-c3ccc(OC)cc3)n2)CC1,7,95,3,0,100*,0
c1cnn(Cc2cnc(N3CCOCC3)s2)c1,0,2,0,1,0,.
O=C(Cn1nc(-c2cccc([N+](=O)[O-])c2)c2ccccc2c1=O)NCC1CCCO1 (stereo not drawn),21,-2,1,2,2,.
Cc1ccc(-c2nc(CSCC(=O)NCCN3CCN(Cc4ccccc4)CC3)c(C)o2)cc1,4,-11,2,3,52*,-26
Clc1ccc(/C=N/Nc2nn[nH]n2)cc1,-2,1,0,1,1,.
Cc1cc2nc(C3CCN(Cc4nnnn4Cc4ccccc4)CC3)[nH]c2cc1C,12,2,1,3,91*,-19
CC12CCC(O)CC1=CCC1C2CCC2(C)C1CCC21CCC(=O)O1 (stereo not drawn),17,75*,0,4,68*,-10
O=C1CC(c2ccccc2Br)c2cc3c(cc2N1)CCC3 (stereo not drawn),1,-3,1,8,100*,88*
CC(C)=CCCC(C)CN(C)CCc1ccccn1 (stereo not drawn),0,-10,0,-1,83*,-6
CC1(C)CC2(CC(c3cccs3)c3cc(Cl)c(O)cc3O2)NC(=S)N1 (stereo not drawn),0,17,0,2,92*,-10
Cc1ccccc1-n1sc2cc(F)ccc2c1=O,35,96,3,7,80*,-21
